Values after ≈ are worked out from the molar mass of the structure shown.
Tests used:
[1] = Selectivity ratio of CC50 for human MT4 cells to EC50 for HIV1 harboring reverse transcriptase F227L/V106A double mutant infected in human MT4 cells; assay type: toxicity, cell-based; settings: read-out: Ratio CC50/EC50
[2] = biological target: Human immunodeficiency virus type 1 reverse transcriptase (Human immunodeficiency virus 1, UniProt Q72547); assay: Inhibition of recombinant HIV1 reverse transcriptase using (DIG)-dUTP and biotin-labeled dNTPs as substrate after 1 hr by ELISA
[3] = Selectivity ratio of CC50 for human MT4 cells to EC50 for HIV1 harboring reverse transcriptase K103N mutant infected in human MT4 cells; assay type: toxicity, cell-based; settings: read-out: Ratio CC50/EC50
[4] = system: Human immunodeficiency virus 1; assay: Resistance factor, ratio of EC50 for HIV1 harboring reverse transcriptase F227L/V106A double mutant to EC50 for wild type HIV1; assay type: functional
Method in brief: (§1)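 The resistance factor is the EC50 against the mutant strain divided by the EC50 against wild-type HIV-1. Both were measured in MT-4 cells by MTT read-out of protection from virus-induced cytopathicity.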

[5] = system: Human immunodeficiency virus 1; assay: Antiviral activity against HIV1 harboring reverse transcriptase F227L/V106A double mutant infected in human MT4 cells assessed as reduction in virus-induced cytopathic effect after 5 days by MTT assay; assay type: functional, organism-based; settings: Human immunodeficiency virus 1, MT4, 120 h
[6] = system: Human immunodeficiency virus 1; assay: Resistance factor, ratio of EC50 for HIV1 harboring reverse transcriptase E138K mutant to EC50 for wild type HIV1; assay type: functional; method in brief: as §1
[7] = Selectivity ratio of CC50 for human MT4 cells to EC50 for HIV1 harboring reverse transcriptase E138K mutant infected in human MT4 cells; assay type: toxicity, cell-based; settings: read-out: Ratio CC50/EC50
[8] = system: Human immunodeficiency virus 1; assay: Resistance factor, ratio of EC50 for HIV1 harboring reverse transcriptase L100I mutant to EC50 for wild type HIV1; assay type: functional; method in brief: as §1
[9] = system: Human immunodeficiency virus 1; assay: Antiviral activity against HIV1 harboring reverse transcriptase Y188L mutant infected in human MT4 cells assessed as reduction in virus-induced cytopathic effect after 5 days by MTT assay; assay type: functional, organism-based; settings: Human immunodeficiency virus 1, MT4, 120 h
[10] = system: Human immunodeficiency virus 1; assay: Antiviral activity against HIV1 harboring reverse transcriptase L100I mutant infected in human MT4 cells assessed as reduction in virus-induced cytopathic effect after 5 days by MTT assay; assay type: functional, organism-based; settings: Human immunodeficiency virus 1, MT4, 120 h
[11] = Aqueous solubility of the compound in FASSIF by HPLC analysis; assay type: physicochemical; settings: simulated gi fluid
Method in brief: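 Solubility read by HPLC in fasted state simulated intestinal fluid (FaSSIF).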

[12] = system: Human immunodeficiency virus 1; assay: Antiviral activity against HIV1 harboring reverse transcriptase Y181C mutant infected in human MT4 cells assessed as reduction in virus-induced cytopathic effect after 5 days by MTT assay; assay type: functional, organism-based; settings: Human immunodeficiency virus 1, MT4, 120 h
[13] = system: Human immunodeficiency virus 2; assay: Antiviral activity against HIV2 ROD infected in human MT4 cells assessed as reduction in virus-induced cytopathic effect after 5 days by MTT assay; settings: Human immunodeficiency virus 2, ISOLATE ROD, MT4, 120 h
[14] = system: Human immunodeficiency virus 1; assay: Resistance factor, ratio of EC50 for HIV1 harboring reverse transcriptase Y181C mutant to EC50 for wild type HIV1; assay type: functional; method in brief: as §1
[15] = Selectivity ratio of CC50 for human MT4 cells to EC50 for HIV1 harboring reverse transcriptase Y188L mutant infected in human MT4 cells; assay type: toxicity, cell-based; settings: read-out: Ratio CC50/EC50
[16] = system: Human immunodeficiency virus 1; assay: Resistance factor, ratio of EC50 for HIV1 harboring reverse transcriptase K103N mutant to EC50 for wild type HIV1; assay type: functional; method in brief: as §1
[17] = Aqueous solubility of the compound at pH at 7.4 by HPLC analysis; assay type: physicochemical; settings: buffer, pH 7.4
Method in brief: (§2)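 Aqueous solubility read by HPLC in buffer at pH 2.0, 7.0 or 7.4.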

[18] = system: Human immunodeficiency virus 1; assay: Antiviral activity against HIV1 harboring reverse transcriptase E138K mutant infected in human MT4 cells assessed as reduction in virus-induced cytopathic effect after 5 days by MTT assay; assay type: functional, organism-based; settings: Human immunodeficiency virus 1, MT4, 120 h
[19] = system: Human immunodeficiency virus 1; assay: Antiviral activity against wild type HIV1 3B infected in human MT4 cells assessed as reduction in virus-induced cytopathic effect after 5 days by MTT assay; assay type: functional, organism-based; settings: Human immunodeficiency virus 1, 3B, MT4, 120 h
[20] = Selectivity ratio of CC50 for human MT4 cells to EC50 for HIV1 harboring reverse transcriptase Y181C mutant infected in human MT4 cells; assay type: toxicity, cell-based; settings: read-out: Ratio CC50/EC50
[21] = Aqueous solubility of the compound at pH at 2 by HPLC analysis; assay type: physicochemical; settings: buffer, pH 2; method in brief: as §2
MT4 = assay: Cytotoxicity against human MT4 cells after 5 days by MTT assay; assay type: cell-based; settings: mt4, 120 h
[22] = system: Human immunodeficiency virus 1; assay: Antiviral activity against HIV1 RES056 infected in human MT4 cells assessed as reduction in virus-induced cytopathic effect after 5 days by MTT assay; assay type: functional, organism-based; settings: Human immunodeficiency virus 1, RES056, MT4, 120 h
[23] = Aqueous solubility of the compound at pH at 7 by HPLC analysis; assay type: physicochemical; settings: buffer, pH 7; method in brief: as §2
[24] = Selectivity ratio of CC50 for human MT4 cells to EC50 for HIV1 RES056 infected in human MT4 cells; assay type: toxicity, cell-based; settings: read-out: Ratio CC50/EC50
[25] = Selectivity ratio of CC50 for human MT4 cells to EC50 for HIV1 3B infected in human MT4 cells; assay type: toxicity, cell-based; settings: read-out: Ratio CC50/EC50
[26] = Selectivity ratio of CC50 for human MT4 cells to EC50 for HIV1 harboring reverse transcriptase L100I mutant infected in human MT4 cells; assay type: toxicity, cell-based; settings: read-out: Ratio CC50/EC50
[27] = system: Human immunodeficiency virus 1; assay: Resistance factor, ratio of EC50 for HIV1 harboring reverse transcriptase Y188L mutant to EC50 for wild type HIV1; assay type: functional; method in brief: as §1
[28] = system: Human immunodeficiency virus 1; assay: Antiviral activity against HIV1 harboring reverse transcriptase K103N mutant infected in human MT4 cells assessed as reduction in virus-induced cytopathic effect after 5 days by MTT assay; assay type: functional, organism-based; settings: Human immunodeficiency virus 1, MT4, 120 h

In the case of `Cc1cc(C#N)cc(C)c1Oc1nc(NC2CCN(Cc3ccc(S(N)(=O)=O)cc3)CC2)nc2c1COC2`, the selectivity ratio [1] is reported as 2270, the IC50 [2] is reported as 109 nM and the selectivity ratio [3] is reported as 9220. For the same compound, the “Ratio EC50” value [4] was 4.2, the EC50 [5] was 12.7 nM and the “Ratio EC50” value [6] was 2.7. For the same compound, the selectivity ratio [7] was 3470, the “Ratio EC50” value [8] was 1.1 and the EC50 [9] was 15.2 nM. For the same compound, the EC50 [10] was 3 nM, the solubility [11] was 8.42 µg/mL (≈ 15.7 µM) and the EC50 [12] was 5.4 nM. The EC50 [13] was no less than 8370 nM, the “Ratio EC50” value [14] was 1.9 and the selectivity ratio [15] was 1810. For the same compound, the “Ratio EC50” value [16] was 1, the solubility [17] was 5.68 µg/mL (≈ 10.6 µM) and the EC50 [18] was 7.9 nM. The EC50 [19] was 2.8 nM, the selectivity ratio [20] was 5090 and the solubility [21] was 174 µg/mL (≈ 325 µM). It also gave a CC50 (MT4) of 27500 nM, an EC50 [22] of 38 nM and a solubility [23] of 10.3 µg/mL (≈ 19.3 µM). For the same compound, the selectivity ratio [24] was 725, the selectivity ratio [25] was 9520 and the selectivity ratio [26] was 8940. The “Ratio EC50” value [27] was 5.3 and the EC50 [28] was 2.9 nM.

Compound `Cc1cc(C#N)cc(C)c1Oc1nc(NC2CCN(Cc3ccc(C(N)=O)cc3)CC2)nc2c1SCC2` has a selectivity ratio [1] of 4000, an IC50 [2] of 66 nM and a selectivity ratio [3] of 28900. The “Ratio EC50” value [4] was 7.9, the EC50 [5] was 36.5 nM and the “Ratio EC50” value [6] was 3.3. For the same compound, the selectivity ratio [7] was 9520, the “Ratio EC50” value [8] was 3.3 and the EC50 [9] was 22.1 nM. It also gave an EC50 [10] of 15.2 nM, an EC50 [12] of 8.4 nM and an EC50 [13] greater than 165000 nM. For the same compound, the “Ratio EC50” value [14] was 1.8, the selectivity ratio [15] was 6590 and the “Ratio EC50” value [16] was 1.1. The EC50 [18] was 15.3 nM, the EC50 [19] was 4.8 nM and the selectivity ratio [20] was 17300. For the same compound, the CC50 (MT4) was 165000 nM, the EC50 [22] was 43.6 nM and the selectivity ratio [24] was 3800. The selectivity ratio [25] was 34200, the selectivity ratio [26] was 9580 and the “Ratio EC50” value [27] was 4.8. The EC50 [28] was 5 nM.

`Cc1cc(C#N)cc(C)c1Oc1nc(NC2CCN(Cc3ccncc3)CC2)nc2c1CCCC2` showed an IC50 [2] of 72 nM, an EC50 [13] of 21700 nM and an EC50 [19] of 8.6 nM. For the same compound, the CC50 (MT4) was 75800 nM, the EC50 [22] was 172 nM and the selectivity ratio [24] was 440. It also gave a selectivity ratio [25] of 8750.

`Cc1cc(C#N)cc(C)c1Oc1nc(NC2CCN(Cc3ccc([N+](=O)[O-])cc3)CC2)nc2c1CSC2` showed an IC50 [2] of 129 nM, an EC50 [13] greater than 27100 nM and an EC50 [19] of 11.5 nM. It also gave a CC50 (MT4) of 27100 nM, an EC50 [22] of 1140 nM and a selectivity ratio [24] of 24. It also gave a selectivity ratio [25] of 2340.

`Cc1cc(C#N)cc(C)c1Oc1nc(NC2CCN(Cc3ccc(S(C)(=O)=O)cc3)CC2)nc2c1CSC2` showed an IC50 [2] of 91 nM, an EC50 [13] of no less than 22700 nM and an EC50 [19] of 3.8 nM. For the same compound, the CC50 (MT4) was 45300 nM, the EC50 [22] was 170 nM and the selectivity ratio [24] was 259. The selectivity ratio [25] was 11700.

For `Cc1cc(C#N)cc(C)c1Oc1nc(NC2CCN(Cc3ccc(S(C)(=O)=O)cc3)CC2)nc2c1CCC2`, the IC50 [2] was 157 nM, the EC50 [13] was 41800 nM and the EC50 [19] was 4.9 nM. The CC50 (MT4) was 7450 nM, the EC50 [22] was 187 nM and the selectivity ratio [24] was 40. It also gave a selectivity ratio [25] of 1500.

Reference: ChEMBL document CHEMBL4368909, “Identification of Dihydrofuro[3,4- d]pyrimidine Derivatives as Novel HIV-1 Non-Nucleoside Reverse Transcriptase Inhibitors with Promising Antiviral Activities and Desirable Physicochemical Properties” (J Med Chem, 2019)
